Screening results from PubChem BioAssay.
Rows were chosen to be rich in hits. Some 3.1% of all compounds tested hit in one or more screens of this group.
Lipid droplet: inhibitors of hepatocyte lipid droplet formation, primary screen, imaging, high-throughput imaging, BODIPY stain; AML12 mouse hepatocytes, oleate lipid droplets; inhibition, % at 6.5 µM; hit rate 0.4% among 240,000;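 active means lipid droplet intensity inhibited by at least 50%, with more than 500 cells counted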
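System: AML12 hepatocytes (mouse). Probe or stimulus: oleic acid at 100 µM to induce lipid droplet formation. Times: overnight treatment with compound plus oleate. Detection: Image-based BODIPY and DAPI two-channel analysis. Evaluation: percent inhibition of filter-corrected integrated lipid droplet intensity per well.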
V-ATPase pHluor: regulators of yeast V-ATPase proton pumping, primary screen, pHLuorin cytosolic pH fluorescence. S. cerevisiae. response, % at 10 µM. hit rate 0.37% among 350,000; in the data active means response mostly above about 7.3%, no sharp cut-off; inactive means mostly below about 5.4%; further: actives read high
MPTP block: mitochondrial permeability transition pore inhibitors, primary screen, biochemical, isolated mouse mitochondria, absorbance; Ca2+ swelling absorbance, 30 min; inhibition, % at 10 µM; hit rate 1.4% among 360,000; AID 602449, 2012;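 active means inhibition of 50% or more, scaled per plate between neutral and stimulator controls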
ADAM10 inh: human ADAM10 inhibitors, primary screen, biochemical, QFRET, HTS. Disintegrin and metalloproteinase domain-containing protein 10 (Homo sapiens), O14672. recombinant ADAM10, EDANS/DABCYL FRET peptide cleavage, 3 h. inhibition, % at 7 µM. hit rate 0.62% among 370,000. AID 720582, 2013;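 active means inhibition above a per-campaign cutoff equal to the mean of compounds falling between control-based bounds plus 3 SD, cut at about 20% in these data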
aDG glyco up: activators of alpha-DG glycosylation, primary screen, uHTS, Pro5-aDG cells, AlphaScreen. alpha-DG glycosylation AlphaScreen (IIH6); 0% Pro5, 100% B10-LARGE cell signal. activation, % at 10 µM. hit rate 0.22% among 360,000. AID 624168, 2012;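 active means activation of at least 8% versus controls, or a plate z-score of at least 8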;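 further: Pro5 are CHO cells carrying HIG-tagged alpha-DG that lacks glycosylation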
ADAM17 inh: ADAM17 inhibitors, primary screen, biochemical, QFRET; Disintegrin and metalloproteinase domain-containing protein 17 (Homo sapiens), P78536; recombinant ADAM17, EDANS/DABCYL FRET peptide cleavage; inhibition, % at 6.95 µM; hit rate 0.83% among 370,000; AID 720648, 2013;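 active means inhibition above the mean of compounds lying between control limits plus 3 SD, set per campaign, cut at about 8.5% in these data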
Target sequence (P78536 215-824 limits assumed): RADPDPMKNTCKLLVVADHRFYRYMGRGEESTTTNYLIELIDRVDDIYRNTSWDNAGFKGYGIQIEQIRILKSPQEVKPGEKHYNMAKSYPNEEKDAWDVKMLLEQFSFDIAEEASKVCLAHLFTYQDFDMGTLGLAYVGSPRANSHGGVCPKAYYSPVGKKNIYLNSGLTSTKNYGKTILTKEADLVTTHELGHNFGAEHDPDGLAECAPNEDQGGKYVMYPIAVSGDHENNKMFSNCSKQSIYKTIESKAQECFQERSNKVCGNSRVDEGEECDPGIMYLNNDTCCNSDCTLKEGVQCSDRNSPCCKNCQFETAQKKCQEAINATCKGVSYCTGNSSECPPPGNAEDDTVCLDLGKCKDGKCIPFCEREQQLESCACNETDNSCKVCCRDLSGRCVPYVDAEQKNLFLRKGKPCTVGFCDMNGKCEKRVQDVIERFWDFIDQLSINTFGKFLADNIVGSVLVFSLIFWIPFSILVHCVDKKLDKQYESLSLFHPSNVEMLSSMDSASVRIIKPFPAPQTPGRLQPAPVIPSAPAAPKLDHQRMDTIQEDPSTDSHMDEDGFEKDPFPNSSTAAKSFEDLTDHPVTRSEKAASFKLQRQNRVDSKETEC
Rh123 counter: fluorescence retest of MPTP screen hits in isolated mitochondria, single concentration; shares compounds with MPTP block; membrane potential, Rhodamine 123 fluorescence; inhibition, % at 10 µM; hit rate 78% among 5,000; in the data active means inhibition above about 22%
MPTP swell DR: mitochondrial permeability transition pore inhibitors, dose response, biochemical, absorbance, uHTS hits. shares compounds with MPTP block. isolated mitochondria swelling. IC50, µM. hit rate 58% among 780; in the data active means IC50 below about 20 µM
MPTP counter DR: fluorescent counter-screen in isolated mitochondria, dose response, counter-screen for MPTP inhibitor project, biochemical, fluorescence, uHTS hits; shares compounds with MPTP block; isolated mitochondria counterscreen, fluorescence read-out; IC50, µM; hit rate 49% among 780; AID 651564, 2012; in the data active means IC50 below about 80 µM
A number is an active result; – = inactive; · = not tested or not shown.

SMILES	Lipid droplet	V-ATPase pHluor	MPTP block	ADAM10 inh	aDG glyco up	ADAM17 inh	Rh123 counter	others
O=C(/C=C/C(Cl)(Cl)Cl)Nc1ccc(Cl)cc1	·	–	96	–	–	–	102
O=[N+]([O-])c1ccc(NC(=S)N2CCc3ccccc3C2)cc1	–	–	58	–	–	–	65
CN1CC(=O)N2[C@H]3c4ccccc4OC[C@@H]3[C@H](c3ccccc3)[C@]2(C)C1=O	·	–	–	–	–	–	·
Clc1ccc([C@H]2OC[C@@]3(CNCC4CC4)CS[C@H](c4ccc(Cl)cc4)N23)cc1	·	·	·	–	·	–	·
Oc1ccccc1/C=N/NC(=S)NC1CC2CC1C1C=CCC21 (stereo unspecified)	–	–	59	–	–	–	54
O=S(=O)(c1ccc(-c2csc(Nc3ccc(Br)cc3)n2)cc1)N1CCCC1	–	–	60	–	–	–	56
CCOc1ccc(C2c3cc(OC)c(OC)cc3CC(=O)N2c2ccccc2)cc1 (stereo unspecified)	·	–	–	–	–	–	·
CCCC[C@@H]1C(=O)N2N=Cc3ccccc3[C@H]2N2N=Cc3ccccc3[C@@H]12	·	·	·	–	·	–	·
Cc1sc2ncnc(N3CCN(S(=O)(=O)c4ccc(F)cc4)CC3)c2c1C	–	–	56	–	–	–	66
O=C(Cc1ccccc1)NC1CCCCN(Cc2cccc(Cl)c2)C1=O (stereo unspecified)	·	·	·	–	·	–	·
CCc1cc(Cn2nc(-c3ccccc3)cc2C(=O)NCCOC)on1	·	–	–	–	–	–	·
O=c1cc(-c2ccc([N+](=O)[O-])cc2)nc2cc(-c3ccc(F)cc3)[nH]n12	–	–	88.7	–	–	–	–	MPTP swell DR=–;MPTP counter DR=27.7
COc1ccc(NC(=O)CN(C)C(=O)c2cn(-c3ccccc3)nc2-c2ccc(F)cc2)cc1	·	–	–	–	–	–	·
O=C(Nc1ccc(Cl)cc1)Nc1cc(S(=O)(=O)N2CCOCC2)ccc1N1CCCC1	–	–	71	–	–	–	73
CC1CCN(CCCNC(=O)c2ccc3c(=O)n(Cc4ccc(Cl)cc4)c(=S)[nH]c3c2)CC1	–	–	95.2	–	–	–	–
CCn1c(SCC(=O)c2ccccc2)nc2ccccc2c1=O	–	–	–	–	–	–	·
O=C(Nc1cccc(Cl)c1)Nc1nnc(CSCCOc2ccc(Cl)cc2)s1	–	–	92	–	–	–	92
COc1ccc(C)cc1-n1nnnc1SCc1cc(=O)n2cc(C)ccc2n1	·	–	52	–	–	–	–	MPTP swell DR=–;MPTP counter DR=21
CCOCCCNCc1cn(-c2ccc(F)cc2F)nc1-c1ccccc1C	–	–	58	–	–	–	–	MPTP swell DR=15;MPTP counter DR=60
Cc1ccc(NC(=O)COc2ccc(C(=O)c3ccccc3)cc2)c(O)c1	–	–	82	–	–	–	97
Cc1ccc(CN2CCCCC(NC(=O)c3cccc(C(F)(F)F)c3)C2=O)cc1 (stereo unspecified)	·	·	·	–	·	–	·
Cc1occc(=O)c1OC(=O)Nc1ccc(Cl)c(Cl)c1	–	–	99	–	–	–	78
Cc1ccc(Cn2ncc3c(N4CCCC4)ncnc32)cc1	–	–	62	–	–	–	–	MPTP swell DR=–;MPTP counter DR=–
CCCN(CC1CC1)C(=O)CNc1nnnn1-c1ccccc1	·	·	·	–	·	–	·
COC(=O)[C@]12C[C@H](CC(=O)NCCCCc3ccccc3)C(=O)N(Cc3cccc4ccccc34)C1=C[C@H](C(C)(C)C)O[C@@H]2C	·	·	·	–	·	–	·
SMILES	Lipid droplet	V-ATPase pHluor	MPTP block	ADAM10 inh	aDG glyco up	ADAM17 inh	Rh123 counter	others
O=C(Nc1ccccc1)Nc1ccc(-n2ccc(C(F)(F)F)n2)cc1	·	–	79.2	–	–	–	82.4
N#CCCN(C(=O)Nc1ccc(Cl)c(Cl)c1)c1ccccc1	–	–	97.0	–	–	–	92.9
O=C(Nc1ccc(F)cc1)Nc1cc(OCC(F)(F)F)cc(OCC(F)(F)F)c1	–	–	96.7	–	–	–	70.2
CCC(C)Nc1nc(OC(C(F)(F)F)C(F)(F)F)nc(OC(C(F)(F)F)C(F)(F)F)n1 (stereo unspecified)	–	–	60.0	–	–	–	59.6
C[C@@H](CN1CCC[C@H]1CN1C(N)=NC[C@@H]1Cc1ccccc1)N1C[C@@H](Cc2ccccc2)N(CCc2ccc(Cl)c(Cl)c2)C1=N	·	–	74	·	–	·	–
Oc1cccc(C(O)CNCc2ccc(OCc3ccc(Cl)cc3Cl)cc2)c1 (stereo unspecified)	–	–	83	–	–	–	–	MPTP swell DR=6.7;MPTP counter DR=43
COc1ccc(Br)cc1/C(C)=N/NC1=NCCN1	–	–	105	–	–	–	31
S=C(NCc1ccncc1)Nc1cccc(Cl)c1	–	–	–	–	–	–	·
COc1ccc(CCN(Cc2cccs2)S(=O)(=O)c2ccc(C)s2)cc1OC	·	·	·	–	·	–	·
COC(=O)c1ccc(NC(=O)Nc2ccccc2F)cc1	–	–	54	–	–	–	84
CC(NCc1ccco1)C(=O)N1CCN(c2cccc(C(F)(F)F)c2)CC1 (stereo unspecified)	·	·	·	–	·	–	·
CCOC(=O)c1sc(NC(=O)c2ccncc2)c(C#N)c1C	–	–	97	–	–	–	87
CCCCc1ccc2nc(NC(=O)c3ccc(Br)o3)sc2c1	·	·	·	–	·	–	·
CCC[C@@H](/C=C/C(=O)OC(C)(C)C)Sc1ccc(OC)cc1	·	·	·	–	·	–	·
NC(=S)NNC(=O)Nc1ccc(Cl)c(Cl)c1	–	–	72	–	–	–	70
OC(CNCCC(c1ccccc1)c1ccccc1)COc1ccccc1 (stereo unspecified)	–	–	77	–	–	–	–	MPTP swell DR=2.9;MPTP counter DR=18
Cc1sc2ncnc(NCc3cccs3)c2c1C	·	–	92.0	–	–	–	91.7
COc1ccc(-c2[nH]c(-c3ccc(SC)cc3)nc2SCC(=O)Nc2nccs2)cc1	–	–	68	–	–	–	49
CCC[C@H]1[C@@H](NC(=O)c2ccc(C)cc2)CC[C@@]23CCCN2C(=O)CCC[C@@H]13	·	·	·	–	·	–	·
COc1ccc(S[C@]2(C(=O)N(C)C)CC(=O)N[C@@H]2c2ccc(OC)cc2)cc1	·	·	·	–	·	–	·
